Test results: ChEMBL document CHEMBL6115033, “Discovery of a Pyrazolopyridinone-Based MYC Inhibitor That Selectively Engages Intracellular c-MYC and Disrupts MYC-MAX Heterodimerization” (J Med Chem, 2025)
Activity calls are given as the source filed them. The calls are words filed in the database; no cut-off is given here.

Legend:
[1] = Induction of apoptosis in human P493-6 cells assessed as viable cells at 50 uM incubated for 24 hrs by Annexin V/PI staining based flow cytometry analysis (reference value: 90.8%); format: functional; settings: read-out: Activity
P493-6 [2] = test: Downregulation of SKP2 mRNA expression in human P493-6 cells at 25 uM incubated for 12 hrs by qRT-PCR analysis; format: functional, cell-based
Summary of the method: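 P493-6 cells seeded at 500,000 per well and cultured with or without 25 uM compound for the indicated time. Total RNA extracted with TRIzol. Reverse transcription at 25 °C for 10 min, 37 °C for 120 min, then 85 °C for 5 min. SYBR green qPCR used primers for MYC target genes. Relative mRNA expressed as ΔΔCT.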

[3] = Induction of apoptosis in human P493-6 cells assessed as viable cells at 25 uM incubated for 24 hrs by Annexin V/PI staining based flow cytometry analysis (reference value: 90.8%); format: functional; settings: read-out: Activity
[4] = molecular target: Myc proto-oncogene protein (Homo sapiens) (UniProt P01106); test: Binding affinity to MYC in human P493-6 cells assessed as thermal stabilization by measuring melting temperature at 25 uM measured for 2 hrs by CETSA analysis (reference value: 42 degreeC)
[5] = molecular target: c-Myc/c-Max (Homo sapiens) (UniProt P01106+P61244); test: Disruption of MYC-MAX interaction in human MDA-MB-468 cells assessed as reduction in myc level at 25 uM; format: cell-based
MDA-MB-468 [6] = test: Downregulation of MYC level in human MDA-MB-468 cells at 50 uM incubated for 24 hrs in presence of MG132 by Western blot analysis; format: functional, cell-based; settings: in the assay text read “Stabilization of MYC protein level” for “Downregulation of MYC level”
Summary of the method: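 MDA-MB-468 cells were pretreated with 30 µM MG132 for 1 h, then exposed to graded concentrations or DMSO for 24 h. MYC was read by western blot.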

MDA-MB-468 [7] = test: Downregulation of CDK1 mRNA expression in human MDA-MB-468 cells at 25 uM incubated at 48 hrs by qRT-PCR analysis; format: functional, cell-based
Summary of the method: (§1)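 Cells (500,000/well) were cultured with or without 25 µM for the indicated time. Total RNA was extracted with TRIzol and reverse-transcribed. qPCR used SYBR green with target-gene primers, reported as ΔΔCT.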

P493-6 [8] = test: Downregulation of MYC level in human P493-6 cells measured at 20 to 60 mins by Western blot analysis; format: functional, cell-based; settings: time 20-60 min
Summary of the method: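 Cells were pretreated with 25 µM or DMSO for 3 h, then given 50 µg/mL cycloheximide for the indicated times. MYC was measured by western blot, and half-life came from a one-phase exponential decay fit.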

MDA-MB-468 [9] = test: Antitumor activity against human MDA-MB-468 cells xenografted in mouse assessed as reduction in Ki67 expression at 10 mg/kg, sc measured at 14 to 26 days by IHC analysis; settings: time 14-26 day
MDA-MB-468 [10] = test: Downregulation of SKP2 mRNA expression in human MDA-MB-468 cells at 25 uM incubated at 48 hrs by qRT-PCR analysis; format: functional, cell-based; summary of the method: as §1
MDA-MB-231 = test: Antiproliferative activity against human MDA-MB-231 cells assessed as cell viability incubated for 96 hrs by MTT assay; format: functional, cell-based; settings: MDA-MB-231, 96 h
Summary of the method: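 Adherent cells (2000/well) attached overnight, then exposed to compounds at 0.14–100 µM for 96 h in DMEM with 10% FBS. MTT at 0.5 mg/mL for 4 h in the dark, formazan dissolved in DMSO, absorbance at 570 nm. Compounds were freshly prepared in DMSO, with DMSO below 1%.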

MCF7 = test: Induction of apoptosis in human MCF7 cells cultured as 3D spheroids assessed as inhibition of cell growth incubated for 5 days; format: functional, cell-based; settings: time 5.0 day
Summary of the method: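 Cells plated at 4000 per well in low-attachment 24-well plates and grown in Mammocult medium for 48 h to form mammospheres. Spheres then exposed to 25 uM compound for 5 days, with untreated control wells. Read-out was imaging of the mammospheres formed.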

MDA-MB-468 [11] = test: Downregulation of E2F1 mRNA expression in human MDA-MB-468 cells at 25 uM incubated for 12 hrs by qRT-PCR analysis; format: functional, cell-based; summary of the method: as §1
MDA-MB-468 [12] = test: Downregulation of MYC level in human MDA-MB-468 cells at 25 uM by Western blot analysis; format: functional, cell-based; settings: time 9-24 hrs
Summary of the method: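 MDA-MB-468 cells were exposed to 25 µM over a time course of up to 24 h. MYC and FBXW7 were read by western blot.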

Sequence of c-Myc/c-Max (Homo sapiens) (P01106 whole entry): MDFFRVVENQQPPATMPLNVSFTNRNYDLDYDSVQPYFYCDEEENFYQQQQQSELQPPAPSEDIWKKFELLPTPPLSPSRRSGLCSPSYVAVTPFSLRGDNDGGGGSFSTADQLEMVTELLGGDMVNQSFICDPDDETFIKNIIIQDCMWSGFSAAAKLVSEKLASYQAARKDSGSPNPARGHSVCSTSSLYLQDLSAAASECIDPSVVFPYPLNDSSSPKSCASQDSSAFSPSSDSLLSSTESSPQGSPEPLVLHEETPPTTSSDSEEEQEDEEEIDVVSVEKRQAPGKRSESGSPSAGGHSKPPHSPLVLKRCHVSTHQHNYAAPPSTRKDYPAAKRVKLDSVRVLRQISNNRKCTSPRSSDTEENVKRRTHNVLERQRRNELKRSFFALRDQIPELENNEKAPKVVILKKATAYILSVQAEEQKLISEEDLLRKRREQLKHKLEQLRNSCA
Sequence of c-Myc/c-Max (Homo sapiens) (P61244 2-160 partner limits assumed): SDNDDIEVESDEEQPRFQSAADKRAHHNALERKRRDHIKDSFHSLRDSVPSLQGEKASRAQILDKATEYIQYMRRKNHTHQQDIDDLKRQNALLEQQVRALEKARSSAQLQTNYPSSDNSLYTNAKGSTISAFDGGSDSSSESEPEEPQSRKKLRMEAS
Sequence of Myc proto-oncogene protein (Homo sapiens) (P01106 whole entry): as the sequence (P01106 whole entry) above

- Tm [4]: 38 °C
- Activity [5]: Active
- IC50 (MDA-MB-231): 10.6 µM
SMILES: N#Cc1cc2c(-c3ccc(Cl)cc3)nn(-c3ccccc3)c2[nH]c1=O
- viability at 50 µM [1]: 77.2%
- Activity (P493-6 [2]): Active
- viability at 25 µM [3]: 85.5%
- Activity (MDA-MB-468 [6]): Active
- Activity (MDA-MB-468 [7]): Active
- Activity (P493-6 [8]): Active
- Activity (MDA-MB-468 [9]): Active
- Activity (MDA-MB-468 [10]): Active
- Activity (MCF7): Active
- Activity (MDA-MB-468 [11]): Active
- Activity (MDA-MB-468 [12]): Time-dependent-effect
